Laboratory results as given in ChEMBL document CHEMBL3243931, “Dihydroretinoic acids and their derivatives. Synthesis and biological activity” (1977).
The source made the active and inactive calls. The rule behind the calls is not given here.

How the values were obtained:
Mus musculus [1] = experiment: Activity against chemically-induced skin papillomas in Swiss albino mouse assessed as change in total papilloma diameter at 80 mg/kg/day, ip administered five times per week for 2 weeks measured on day 14; format: functional; settings: route intraperitoneal
Hamster [2] = experiment: Reversal of keratinized lesions in vitamin A deficient hamster tracheal organ culture assessed as cultures with keratin and keratohyaline granules at 0.1 uM after 7 days (reference value: 93%); format: functional, Cricetinae, Trachea
Hamster [3] = experiment: Reversal of keratinized lesions in vitamin A deficient hamster tracheal organ culture assessed as cultures with keratin and keratohyaline granules at 10 nM after 7 days (reference value: 93%); format: functional, Cricetinae, Trachea
Hamster [4] = experiment: Reversal of keratinized lesions in vitamin A deficient hamster tracheal organ culture assessed as cultures with keratin and keratohyaline granules at 1 nM after 7 days (reference value: 93%); format: functional, Cricetinae, Trachea
Mus musculus [5] = experiment: Activity against chemically-induced skin papillomas in Swiss albino mouse assessed as change in total papilloma diameter at 10 mg/kg/day, ip administered five times per week for 2 weeks measured on day 14; format: functional; settings: route intraperitoneal
[6] = Increase in RNA content in mouse epidermal cells at 1 uM after 3 days; format: functional
Summary of the method: (§1)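 Mouse skin epidermal cell cultures grown 3 days with retinoid added from Me2SO stock (final Me2SO ≤1.0%); controls received equivalent Me2SO and no retinoid. RNA measured; value is percentage increase over control cultures; 6–9 cultures per concentration.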

[7] = Increase in RNA content in mouse epidermal cells at 0.1 uM after 3 days; format: functional; summary of the method: as §1
[8] = Increase in RNA content in mouse epidermal cells at 1 nM after 3 days; format: functional; summary of the method: as §1
[9] = Increase in RNA content in mouse epidermal cells at 10 nM after 3 days; format: functional; summary of the method: as §1
Hamster [10] = experiment: Reversal of keratinized lesions in vitamin A deficient hamster tracheal organ culture assessed as cultures with keratin and keratohyaline granules at 1 uM after 7 days (reference value: 93%); format: functional, Cricetinae, Trachea
Mus musculus [11] = experiment: Activity against chemically-induced skin papillomas in Swiss albino mouse assessed as change in total papilloma diameter at 160 mg/kg/day, ip administered five times per week for 2 weeks measured on day 14; format: functional; settings: route intraperitoneal
Mus musculus [12] = organism: Mus musculus; experiment: Increase in DNA content in mouse epidermal cells; format: functional, cell-based
Summary of the method: (§2)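 Mouse skin epidermal cell cultures with retinoid added to the medium from Me2SO stock (final Me2SO ≤1.0%); controls given equivalent Me2SO; increase in DNA or protein content measured relative to cultures without retinoid.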

Mus musculus [13] = organism: Mus musculus; experiment: Increase in protein content in mouse epidermal cells; format: functional, cell-based; summary of the method: as §2
[14] = Increase in RNA content in mouse epidermal cells at 0.1 nM after 3 days; format: functional; summary of the method: as §1
Mus musculus [15] = experiment: Activity against chemically-induced skin papillomas in Swiss albino mouse assessed as change in total papilloma diameter at 40 mg/kg/day, ip administered five times per week for 2 weeks measured on day 14; format: functional; settings: route intraperitoneal

Row | SMILES | Activity (Mus musculus [1]) [%] | Cultures with keratinized lesions (Hamster [2]) [%] | Activity (Hamster [3]) [%] | Activity [6] [%] | Activity [7] [%] | Activity [8] [%] | Activity [9] [%] | also measured
1 | COC(=O)/C=C(C)/C=C/C=C(\C)CCc1c(C)cc(OC)c(Cl)c1C | 1 | – | – | – | – | – | – | –
2 | CC(/C=C/C1C(C)CCCC1(C)C)=C\C=C\C(C)=C\C(=O)O (stereo not drawn) | – | 0 | 0 | – | – | – | – | Activity (Hamster [4]): 6%; Activity (Mus musculus [5]): -9%
3 | CCOC(=O)/C=C(C)/C=C/C=C(C)/C=C/C1=C(C)CCCC1(C)C | -47 | 0 | 0 | 123 | 102 | 23 | 57 | –
4 | COc1cc(C)c(/C=C/C(C)=C/C=C/C(C)=C/C(=O)O)c(C)c1C [ACITRETIN] | – | 0 | 35 | – | – | – | – | Activity (Hamster [10]): 0%; Activity (Hamster [4]): 100%; Activity (Mus musculus [5]): -43%
5 | COC(=O)/C=C(\C)CC/C=C(C)/C=C/c1c(C)cc(OC)c(Cl)c1C | 29 | – | – | – | – | – | – | –
6 | COc1cc(C)c(/C=C/C(C)=C/CC/C(C)=C/C(=O)O)c(C)c1C | -17 | 44 | 86 | – | – | – | – | Activity (Hamster [10]): 0%; Activity (Mus musculus [11]): -66%
7 | COC(=O)/C=C(\C)CC/C=C(C)/C=C/C1=C(C)CCCC1(C)C | -13 | 24 | 83 | 21 | 5 | 3 | 9 | Activity (Mus musculus [12]): Active; Activity (Mus musculus [13]): Active
8 | CCOC(=O)CC(C)/C=C/C=C(C)/C=C/C1=C(C)CCCC1(C)C (stereo not drawn) | – | 12 | 83 | 69 | 13 | 12 | 12 | Activity (Mus musculus [12]): Active; Activity (Mus musculus [11]): -14%; Activity (Mus musculus [13]): Active
9 | COC(=O)/C=C(\C)CC/C=C(C)/C=C/c1c(C)cc(C)c(Cl)c1C | 29 | – | – | – | – | – | – | –
10 | COC(=O)/C=C(C)/C=C/C=C(C)/C=C/C1=C(C)CCCC1(C)C [RETINOIC ACID METHYL ESTER] | – | 0 | 0 | 126 | 75 | 8 | 25 | –
11 | COC(=O)/C=C(C)/C=C/C=C(\C)CCc1c(C)cc(N(C)C)cc1C | 20 | – | – | – | – | – | – | –
12 | CC1=C(/C=C/C(C)C/C=C/C(C)=C/C(=O)O)C(C)(C)CCC1 (racemic) | – | 52 | 96 | 118 | 29 | 3 | 28 | Activity (Mus musculus [12]): Active; Activity (Mus musculus [13]): Active
13 | CC1=C(/C=C/C(C)=C/C=C/C(C)=C/C(=O)O)C(C)(C)CCC1 [TRETINOIN] | – | 0 | 3 | – | – | 68 | 100 | Activity [14]: 19%; Activity (Mus musculus [15]): -55%; Activity (Hamster [4]): 0%
14 | CC1=C(CC/C(C)=C/C=C/C(C)=C\C(=O)O)C(C)(C)CCC1 | -28 | – | – | – | – | – | – | –
15 | COc1cc(C)c(CC/C(C)=C/C=C/C(C)=C/C(=O)O)c(C)c1C | -35 | 63 | 85 | – | – | – | – | Activity (Hamster [10]): 0%
16 | CC1=C(CC/C(C)=C/C=C/C(C)=C/C(=O)O)C(C)(C)CCC1 | -33 | 0 | 25 | 106 | 115 | 1 | 82 | Activity (Mus musculus [12]): Active; Activity (Mus musculus [13]): Active
